hiPSC survival = hiPSC single-cell survival enhancement. 0.044% of 360,000 active. ATPlite luminescence; 100% = ROCK inhibitor wells, 0% = DMSO. survival enhancement, % at 20 µM; in the data active = survival enhancement above about 18%;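 also: cells exposed to compounds for 16 hours before the ATP read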
FAS TE block = FAS thioesterase (human) inhibition; P49327; recombinant FAS-TE, OMFH fluorogenic substrate, fluorescence endpoint; inhibition, % at 15 µM; 0.67% of 360,000 active;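 active = compounds whose normalised, plate-corrected inhibition of enzyme fluorescence in the single-dose primary screen is 50% or more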;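 also: 0% = DMSO with enzyme and 100% = substrate without enzyme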
SKN-1 block = blocks SKN-1 activity in C. elegans | C. elegans VP596 Pgst-4::GFP/RFP ratio, acrylamide-induced, 24 h | inhibition, % at 21.8 µM | 0.49% of 360,000 active;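 active = interference check ratio from 0.5 to 1.5 plus GFP to RFP signal ratio inhibition reaching or exceeding a fixed threshold, cut at about 30% in these data, passing the limit was not always enough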
DAGLB inhibitor = blocks human DAGLB lipase activity; inhibition, % at 5.17 µM; 0.059% of 340,000 active; HEK293T DAGLB membrane lysate, EnzChek fluorogenic substrate; in the data active = inhibition above about 34%;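 also: 0% = enzyme with vehicle and 100% = wells lacking enzyme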
MT1-MMP act inh = blocks activation of human MT1-MMP; P50281; HT1080 RFP-PRO-GFP cells, GFP/RFP ratio fluorescence, overnight; percent of plate control window, DMSO zero; GFP/RFP ratio change, % at 20 µM; 0.061% of 360,000 active;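 active = GFP/RFP ratio change of at least 30% with cell ATP level not reduced by more than half and red fluorescence within 50% of control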
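Assay system: HT1080 RFP-PRO-GFP cells | Dosing: 20 µM single dose, 1% DMSO | Incubation: Cells overnight before dosing, compound overnight, 37 °C, 5% CO2 | Evaluation: GFP/RFP fluorescence ratio | Control set: DMSO-only wells and HT1080 RFP-L50D-GFP cell wells as references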
* = called active by the depositor; nt = not tested or not shown. A selection: hits, their analogues and other compounds. The true share with any hit is near 1.3%.

SMILES | hiPSC survival | FAS TE block | SKN-1 block | DAGLB inhibitor | MT1-MMP act inh
COc1ccc(-c2cc3nc(-c4ccccc4)cc(N4CCN(C(=O)c5ccoc5)CC4)n3n2)cc1 | -3 | 20 | 3 | 0 | -2
Cc1cccc(N2CCN(C(=S)Nc3ccc4nc5n(c(=O)c4c3)CCCCC5)CC2)c1C | 0 | -4 | -10 | 1 | nt
FC(F)(F)c1cnc2c(-c3ccc(Cl)cc3Cl)noc2c1 | 1 | 6 | 32* | -8 | -7
Cc1ccc(N(CC(=O)NCC2CCCO2)S(=O)(=O)c2ccc(Cl)cc2)cc1C (centres undefined) | 0 | 1 | 35* | -1 | -6
O=C(COC(=O)CN1C(=O)C2CC=CCC2C1=O)Nc1cccc([N+](=O)[O-])c1 (centres undefined) | -1 | 7 | 17 | 2 | 2
COc1ccc(OC)c(CC(NC(C)=O)C(=O)NC2CCN(c3nc(OC)nc(OC)n3)CC2)c1 (centres undefined) | 0 | -6 | -2 | 1 | 0
CC(C)NC(=O)c1cc(C2CCCCN2S(=O)(=O)c2ccccc2)on1 (centres undefined) | -4 | -2 | 22 | nt | 3
CCn1nnc2sc3c(c2c1=O)CCC(C)C3 (centres undefined) | -1 | -11 | 36* | -4 | 1
COc1ccc(OC)c(N)c1 | 1 | -15 | 69 | 4 | 37*
COc1ccc2c(c1)OC[C@H]1[C@H]2N2C(=O)c3cc(C)ccc3NC(=O)[C@@]2(C)[C@H]1c1ccccc1 | -2 | 76* | -2 | 4 | -15
O=C(/C=C/Nc1ccc(Oc2ccccc2)cc1)c1ccco1 | -1 | 22 | 82* | -3 | -1
CCC(c1nnnn1Cc1ccc2c(c1)OCO2)N1CCN(c2ccc(F)cc2)CC1 (centres undefined) | -2 | 20 | 36* | -2 | 4
C[C@H]1CN([C@@H](C)CO)C(=O)c2cccc(NC(=O)Nc3ccc(C(F)(F)F)cc3)c2O[C@@H]1CN(C)Cc1ccc(Cl)c(Cl)c1 | 2 | 77* | -10 | 2 | 4
C#CCNC(=O)C[C@@H]1C[C@@]2(C(=O)OC)CC(C)(C)CC=C2N(Cc2ccccc2)C1=O | nt | nt | 1 | nt | 2
Cc1cc(C)c2cc(C#N)c(NCCNC(=O)c3cccnc3)nc2c1 | nt | nt | 8 | nt | 6
O=C(/C=C/c1ccccc1)Nc1ccc(CN2CCOCC2)cc1 | 0 | -11 | 65* | 0 | 1
CCN1C(=O)/C(=C2/C=Cc3ccccc3N2CC)SC1=S | 0 | 19 | 20 | 25 | 18
Cc1cccc(N=C/C(C(=O)C(F)(F)F)=C(\O)c2ccco2)c1 | 0 | 11 | 1 | 0 | -11
COc1ccc(S(=O)(=O)N2CC(C(=O)O)Oc3ccc(Cl)cc32)cc1 (centres undefined) | 0 | -23 | -13 | 1 | 2
CCCOc1ccc(N2C(=O)CC(N(CCc3ccc(OC)cc3)C(=O)c3cccc(F)c3)C2=O)cc1 (centres undefined) | -2 | 12 | 35* | -3 | -2
CC(C)(C)OC(=O)NCCCC[C@H](NC(=O)c1nc[nH]c1C(=O)NCc1ccccc1)C(=O)OC(C)(C)C | 2 | 55* | 1 | -3 | 0
COc1ccccc1Cc1c(-c2ccccc2)nc2c(C)cc(Br)cn12 | 0 | 18 | 19 | nt | -7
CCCCCCn1c(SCCN2CCOCC2)nc2c1c(=O)[nH]c(=O)n2C | 26* | -3 | -2 | 0 | 4
Cc1cc(C)n(CC(O)Cn2c(C)c(C)c3ccccc32)n1 (centres undefined) | -3 | -10 | 63* | -2 | 2
Clc1ccc(Cn2cc(Br)cn2)cc1Cl | -1 | 24 | 47* | -8 | -2
SMILES | hiPSC survival | FAS TE block | SKN-1 block | DAGLB inhibitor | MT1-MMP act inh
Clc1c(-c2ccccc2)nnn1-c1ccccc1 | 1 | -1 | 36* | -3 | 0
CN1C/C(=C/c2cccnc2)C(=O)/C(=C/c2cccnc2)C1 | 24* | -12 | -10 | -5 | -1
CCCC1NC(=O)c2cc3ccccc3cc2-n2c1nc1ccc(F)cc1c2=O (centres undefined) | 1 | 22 | 7 | -1 | -1
C[C@@H]1CN([C@H](C)CO)C(=O)CCCn2cc(nn2)CO[C@H]1CN(C)C(=O)C1CC1 | -2 | -7 | 2 | 0 | 1
Cc1ccc(NC(=O)CCNC(=O)N2CC(=O)Nc3ccccc32)cc1Cl | 6 | -4 | 5 | -6 | 0
CCOC(=O)[C@]12CCCC=C1N(CCC1=CCCCC1)C(=O)[C@H](CC(=O)NCC1CCCCC1)C2 | nt | nt | 12 | nt | -10
CCN(CC)S(=O)(=O)c1cccc(-c2n[nH]c(=S)n2/N=C/c2ccc(OC)cc2)c1 | 3 | 3 | 10 | 0 | 5
Cc1ccc(NC(=S)NNC(=O)C2CC2c2ccc(C)cc2)cc1 (centres undefined) | -1 | -4 | 40* | -1 | -1
O=C(Nc1ccc(Oc2ccccc2)cc1)C1CC1 | 1 | 1 | -6 | -3 | 1
CC1CCCC(C)N1C(=O)COC(=O)CNS(=O)(=O)c1ccc2ccccc2c1 (centres undefined) | 2 | -4 | 7 | 1 | 4
CCOC1=C2CN(S(=O)(=O)c3ccc(C)cc3)[C@H](c3cccs3)C[C@H]2n2c(=O)n(-c3ccccc3)c(=O)n2C1 | -1 | 49 | 9 | nt | 3
Cc1ccc(C(=O)O)cc1NC(=O)CCc1c(C)noc1C | -1 | -3 | 4 | -1 | -1
COc1ccc(CCNC(=O)COC(=O)c2sc(C)nc2C)cc1 | 0 | -7 | 13 | 0 | 1
N/C(=N\OC(=O)c1ccc(Cl)cc1)c1ccc(Cl)cc1 | 1 | -6 | 16 | -2 | 8
CN(C)c1ccc(C(=O)c2ccc(O)cc2O)cc1 | -1 | -3 | 11 | 2 | -2
CCC(=O)c1ccc(N2CCN(C(=O)c3cc([N+](=O)[O-])ccc3N3CCN(C)CC3)CC2)c(F)c1 | 3 | 70* | 1 | 4 | 5
Cc1cc2cc3c(cc2nc1SCC(=O)N1c2ccccc2CC1C)OCO3 (centres undefined) | 3 | 24 | 20 | -9 | -6
O=c1[nH][nH]c2c(N=Cc3ccccc3O)ccc(F)c12 | 0 | -2 | 42* | -3 | 2
N/C(=N\N=C/c1ccc(F)cc1)N/N=C\c1ccc(F)cc1 | -1 | -23 | 51* | 3 | 10
COc1ccc(S(=O)(=O)N(CC(=O)N2CCN(c3ccccc3OC)CC2)c2ccccc2)cc1 | 1 | 25 | 37* | 0 | -2
O=C1CSC(=S)N1Nc1ccccc1 | -1 | -4 | 36* | -3 | 3
COc1cc2sc3cc(NCc4ccc(C)o4)ccc3c(=O)c2cc1OC | 3 | 17 | 37* | -3 | 10
Clc1ccc(OCCSc2ncccn2)cc1 | -2 | 11 | 38* | -3 | 7
O=C(NCCCN1CCCCCC1)C1CC(=O)N(CCc2ccccc2)C1 (centres undefined) | 19* | -8 | 1 | -3 | 3
O=C(NCc1ccccc1)c1ccc(-c2cn[nH]c2)c2ccoc12 | 107* | -10 | 20 | nt | 7
Cc1ccc(C(=O)NCC(=O)OCc2nc3ccsc3c(=O)[nH]2)cc1C | -2 | -5 | 8 | -6 | -1
CCOc1cc(NC(=O)c2ccco2)c(OCC)cc1NC(=O)CCc1ccccc1OC | -3 | 20 | 39* | -4 | 2
O=C(Nc1cc(S(=O)(=O)N2CCOCC2)ccc1Cl)C(=O)c1c(-c2ccccc2)cc2ccccn12 | -2 | 76* | 6 | 4 | -1
